# Assay outcomes from PubChem BioAssay.
# Hits are enriched below; roughly 0.79% of the tested compounds scored in any of these assays.
# bIAP inh – intestinal alkaline phosphatase (bovine) inhibition; purified bovine IAP, CDP-star luminescence, 30 min; 190,000 tested, under 10 active; inhibition, % at 20 µM; AID 1019;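 active = over 50% inhibition of intestinal alkaline phosphatase at 20 µM in the single-dose screen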
#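 Incubation: 30 min reaction at room temperature / Material: purified bovine intestinal alkaline phosphatase (IAP) enzyme / Input: enzyme at 1/65,000,000 dilution / Dosing: 20 µM single dose / Signal: CDP-star luminescence signal / Reagent: CDP-star chemiluminescent phosphatase substrate, 30 µM final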
# bIAP act – increases bovine intestinal alkaline phosphatase activity; purified bovine IAP, CDP-star luminescence, 30 min; active compounds read high; fold of DMSO-control signal, blank-subtracted; activation factor at 20 µM; 200,000 tested, 0.17% active;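 active = activation factor of 2 or more at 20 µM, a signal rise over negative controls twice the positive control's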
# hIAP act – increases human intestinal alkaline phosphatase activity. P09923. purified human IAP, CDP-Star luminescence, 30 min; active compounds read high; 1 = vehicle-only enzyme, 0 = enzyme-free background. 330,000 tested, 0.16% active. activation factor at 10 µM;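 active = activation factor of the enzyme at least 2-fold when tested at 20 µM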
# Target sequence (P09923 whole entry, looked up): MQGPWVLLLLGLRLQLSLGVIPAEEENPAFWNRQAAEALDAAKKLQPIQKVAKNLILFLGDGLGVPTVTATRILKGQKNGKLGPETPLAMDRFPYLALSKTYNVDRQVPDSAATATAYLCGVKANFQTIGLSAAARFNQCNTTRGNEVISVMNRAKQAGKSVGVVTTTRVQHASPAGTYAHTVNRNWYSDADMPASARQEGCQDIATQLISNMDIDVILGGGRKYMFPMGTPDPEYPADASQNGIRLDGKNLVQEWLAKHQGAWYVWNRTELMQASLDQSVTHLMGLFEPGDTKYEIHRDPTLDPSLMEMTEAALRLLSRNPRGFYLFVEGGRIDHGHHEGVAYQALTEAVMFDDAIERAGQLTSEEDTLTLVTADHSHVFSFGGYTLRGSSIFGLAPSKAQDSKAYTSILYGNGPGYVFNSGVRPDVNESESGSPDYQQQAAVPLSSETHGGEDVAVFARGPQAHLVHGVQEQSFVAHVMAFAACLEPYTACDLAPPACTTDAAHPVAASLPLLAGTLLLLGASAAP
# mIAP inh – blocks mouse intestinal alkaline phosphatase; inhibition, % at 10 µM; AID 2806; 330,000 tested, 0.2% active; purified mouse IAP, CDP-Star luminescence, 30 min;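 active = inhibition of at least 40% at 10 µM in the primary screen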;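 also: plate controls were DMSO with enzyme for no effect and no enzyme wells for full effect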
# hIAP block – human IAP inhibition. P09923. AID 2544. purified IAP, CDP-Star luminescence, 30 min. inhibition, % at 10 µM. 330,000 tested, 0.12% active;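 active = inhibition reaching a set limit with compound at 10 µM in the primary screen, cut at about 35% in these data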;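 also: plate controls were DMSO wells with enzyme for no effect and no-enzyme buffer wells for full effect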
# mIAP act – mouse IAP activation; muIAP, CDP-Star luminescence, 30 min; active compounds read high; 1 = vehicle-only enzyme signal, 0 = enzyme-free wells; activation factor at 10 µM; 330,000 tested, 0.24% active; AID 2805;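 active = activation factor of at least 2 at 20 µM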
#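 System: Mouse IAP enzyme | Also added: CDP-Star substrate | Dosing: Compounds dispensed in DMSO | Schedule: 30 min enzyme-substrate-compound incubation at room temperature | Technique: Chemiluminescence readout | Control set: DMSO-only wells and no-enzyme negative control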
# * marks the source's active call; other numbers are inactive results; i = inactive; · = no result given.
SMILES,bIAP inh,bIAP act,hIAP act,mIAP inh,hIAP block,mIAP act
COc1ccc(S(=O)(=O)N2CCC(C(=O)Nc3cccc(Cl)c3)CC2)cc1OC,0.9,1,1.11,-176.0,-10.7,2.76*
CC1CCCN(C(C(=O)Nc2ccc3c(c2)OCO3)c2ccccc2)C1 (configuration not stated),-113.4,2.1*,0.761,-31.5,23.9,1.31
CN(C)c1ccc(N2C(=O)CSC2=S)cc1,8.2,0.9,0.898,46.8*,10.2,0.532
COc1ccc(N(CC(=O)N2CCc3ccccc3C2)S(C)(=O)=O)cc1Cl,·,·,1.22,-8.4,-21.6,1.08
Cc1ccc(N/C(N)=N/c2nc3c(c(=O)[nH]2)CCCC3)c(C)c1,-54.0,1.5,1.01,-26.5,-1.2,1.26
CN(C)c1ccc(-c2nc3ccccc3n2C)cc1,7.3,0.9,0.856,4.0,14.4,0.96
COC(=O)c1ccc(NC(=O)Nc2ccc(F)c(Cl)c2)cc1,-0.8,1,1.29,-128.8,-29.3,2.29*
COC(=O)c1ccc(NC(=O)Nc2ccc(F)cc2)cc1,25.3,0.7,0.992,-77.9,0.8,1.78
OCCN1CCN(CC(O)COc2ccc3ccccc3c2)CC1 (configuration not stated),-187.6,2.9*,0.897,3.0,10.3,0.97
Cc1ccc(C)c(NC(=O)CCC(=O)NNC(=S)Nc2ccccc2)c1,-46.7,1.5,1.8,20.9,-80.5,0.791
Cc1ccc(CNC(=O)Nc2ccc3c(c2)N(C)C(=O)CS3)cc1,16.9,0.8,0.914,-107.2,8.6,2.07*
Cc1c(C(=O)O)sc2nc3n(c(=O)c12)CCC(C)CC3 (configuration not stated),-5.2,1.1,1.14,41.0*,-14.2,0.59
COc1ccc(NC(=O)CC2C(=O)N(C)C(=S)N2CCc2ccccc2F)cc1 (configuration not stated),-4.2,1,0.999,-7.3,0.1,1.07
O=C(CCCN1C(=O)/C(=C\c2cccs2)SC1=S)Nc1cccc(C(=O)O)c1,-0.5,1,0.922,2.7,7.8,0.973
OC(c1ccccc1)c1nc2ccccc2[nH]1 (configuration not stated),·,·,0.899,-1.1,10.1,1.01
CCOC(=O)c1c(OCCO)nn(-c2ccccc2)c1N,-14.9,1.1,0.939,4.3,6.1,0.957
Cc1c(CCOC(=O)C23CC4CC(CC(C)(C4)C2)C3)sc[n+]1Cc1ccccc1,36.2,0.6,0.948,43.0*,5.2,0.57
COc1ccc(CC2=CC(=O)c3ccccc3C2=O)cc1,·,·,1.01,5.9,-1.2,0.941
COc1ccccc1NC(=O)CC(NCc1ccccc1)C(=O)O (configuration not stated),-134.5,2.3*,1.03,-2.0,-2.6,1.02
O=C(NC(=S)Nc1ccccc1N1CCOCC1)c1ccc(-c2cc(Cl)ccc2Cl)o1,-289.4,3.9*,1.15,12.9,-15.2,0.871
COc1ccc(NS(=O)(=O)c2ccc(C(=O)N3CCC(C)CC3)cc2)cc1,·,·,0.879,6.4,12.1,0.936
COc1ccccc1NS(=O)(=O)c1cccc(NC(=O)NCCCl)c1,·,·,1.09,-7.9,-8.9,1.08
FC(F)Oc1ccc(NC(=S)NC2CCCCCCC2)cc1,·,·,1.13,-164.1,-13.1,2.64*
CCOc1ccc(OCCC(=O)OCC(=O)NCCc2ccc(S(N)(=O)=O)cc2)cc1,·,·,0.965,-11.3,3.5,1.11
Cc1ccc(S(=O)(=O)N2CCCCC2)cc1NC(=O)C1CCC1,·,·,0.888,-0.1,11.2,1
SMILES,bIAP inh,bIAP act,hIAP act,mIAP inh,hIAP block,mIAP act
O=C(NN=C1CCCC1)c1sc2ccccc2c1Cl,36.3,0.6,1.18,-1.6,-17.5,1.02
CCC1(c2ccccc2)NC(=O)N(CC(=O)Nc2ccccc2C(=O)NC2CC2)C1=O (configuration not stated),·,·,0.895,0.3,10.5,0.997
COc1ccc(OCC(=O)N2CCN(C(=O)COc3ccc(Br)cc3)CC2)cc1,4.8,1,0.886,74.2*,11.4,0.258
COc1ccc(C2C(C(=O)Nc3cc(OC)c(OC)c(OC)c3)c3ccccc3C(=O)N2C)cc1 (configuration not stated),-123.4,2.2*,1.36,-101.7,-35.6,2.02*
COc1ccc(NC(=O)NC23CC4(C)CC(C)(CC(C)(C4)C2)C3)cc1OC,8.5,0.9,0.869,-293.5,13.1,3.94*
COc1ccc(Br)cc1CN1CCN(C(=O)c2ccco2)CC1,·,·,1.09,9.5,-9.2,0.905
CCOc1ccc(NC(=O)CCC(=O)NNC(=O)COc2ccc(C)cc2Br)cc1,·,·,1.96,49.4*,-95.5,0.506
COC(=O)c1ccc(NC(=S)NC2CCc3ccccc32)cc1 (configuration not stated),-1.2,1,1.04,-189.9,-4.0,2.9*
COc1ccccc1NC(=S)NC(=O)/C=C/c1ccco1,4.8,1,0.908,42.1*,9.2,0.579
O=C(O)CCCCCNS(=O)(=O)c1ccc2c3c(cccc13)C(=O)N2,·,·,0.879,7.7,12.1,0.923
COC(=O)c1ccc(NC(=O)Nc2ccc(OC)c(OC)c2)cc1,-22.3,1.2,1.32,-56.7,-32.1,1.57
CC(C)c1cccc(-c2ccc3c(c2)S(=O)(=O)c2cccc(C(=O)NCc4ccccc4Cl)c2C3=O)c1,·,·,0.929,2.0,7.1,0.98
CC(N=Cc1cc([N+](=O)[O-])ccc1O)c1ccccc1 (configuration not stated),8.0,0.9,1.1,-2.0,-9.6,1.02
Cc1cc(C)c(C(=O)Nc2ccc(Br)c(C(F)(F)F)c2)c(C)c1,-9.0,1.1,1.07,-114.2,-7.0,2.14*
O=C(NCc1ccccc1)c1nc2c(nnn2Cc2cccc(Cl)c2)c(=O)[nH]1,-115.8,2.2*,1.26,-1.2,-25.7,1.01
C[C@H](CO)N1C[C@H](C)[C@@H](CN(C)S(=O)(=O)c2cccs2)Oc2ccc(NC(=O)Nc3ccc4c(c3)OCO4)cc2C1=O,·,·,0.984,-116.4,1.6,2.16*
CC1CCN(C(=O)CN2C(=O)NC3(CCCCCC3)C2=O)CC1,·,·,0.978,5.7,2.2,0.943
CN(C)c1ccc(/C=C/c2ccc3ccccc3[n+]2C)cc1,17.0,0.8,0.932,41.7*,6.8,0.583
C[C@H](CO)N1C[C@H](C)[C@@H](CN(C)C(=O)Nc2ccc3c(c2)OCO3)Oc2ccc(NC(=O)NC3CCCCC3)cc2C1=O,·,·,0.956,-129.0,4.4,2.29*
O=C(c1cccc(S(=O)(=O)N2CCc3ccccc3C2)c1)N1CCN(c2ccc(O)cc2)CC1,26.3,0.7,1.38,7.4,-38.0,0.926
Cc1ccc(NC(=S)NC2CCSc3ccccc32)cc1 (configuration not stated),·,·,1.33,-268.6,-33.3,3.69*
CSc1ccccc1NC(=O)Nc1cccc(Cl)c1,6.2,0.9,0.912,-112.6,8.8,2.13*
FC(F)Sc1ccc(NC(=S)NCc2ccccc2)cc1,7.6,0.9,0.996,-106.2,0.4,2.06*
Cc1c(C)n(Cc2ccccc2)c2ccc(C(=O)O)cc12,·,·,0.984,1.8,1.6,0.982
C[C@H](CO)N1C[C@H](C)[C@@H](CN(C)S(C)(=O)=O)Oc2ccc(NC(=O)Nc3ccc(C(F)(F)F)cc3)cc2C1=O,·,·,1.04,-126.0,-3.8,2.26*
S=C(Nc1ccc(N2CCOCC2)cc1)Nc1ccc2nc(-c3ccco3)c(-c3ccco3)nc2c1,22.8,0.8,0.881,44.7*,11.9,0.553
